Screening results from PubChem.
Ecoli rRNA inh – reduced GFP signal of wild-type E. coli, primary screen, bacterial rRNA inhibitor project, GFP/RFP fluorescence, OD600, single point; GFP signal change (wild-type ribosome), % (test concentration not listed); 350,000 tested, 1.6% active; E. coli WT GFP vs humanized-ribosome RFP mutants, 24 h; active compounds read low; DMSO median 0, no signal -100;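 active = significant combined selectivity score with lowered wild-type GFP, culture density cut under 30%, mutant RFP and density less affected; inactive = any of these conditions unmet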
SR-BI uptake up – activators of SR-BI mediated DiI-HDL uptake, primary screen, ldlA[mSR-BI] CHO cells, DiI fluorescence; 320,000 tested, 0.096% active; 3 h; 100 = double the neutral-control signal; activation, % at 12.5 µM;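 active = mean replicate activation of at least 60% and every replicate at or above 60%; inconclusive = mean or all-replicate condition met, but not both; inactive = mean below 60% and not all replicates reaching 60%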;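 note: 0% = median plate neutral-control signal and 100% = twice that signal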
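Test system: SR-BI-overexpressing, LDLR-lacking CHO cells; Also added: labelled HDL, 10 µg/mL; Measured by: bottom-read cell fluorescence after medium removal, ex 550/em 595 nm; Timing: 3 h uptake period with compound, 37 °C; Buffer or medium: F12, 0.5% BSA, 25 mM HEPES; Doses: single compound concentration, delivered by pin transfer.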
Xi reactivation – activators of inactive X chromosome reactivation, primary screen, imaging, XiGFP fibroblasts, GFP high-content imaging, set 2 | activation, % at 7.58 µM | 360,000 tested, 0.055% active | XiGFP mouse fibroblasts, % GFP-positive cells imaging, 3 d; cells co-treated with 5-aza-dC sensitizer; scaled so ellipticine positive control = 100%;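 active = mean normalized replicate activation at least 10% and every replicate at or above 10%; inconclusive = only one of the two criteria met; inactive = mean below 10% and not all replicates reach 10%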;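 note: 0% = median of on-plate neutral control wells and 100% = ellipticine 6 µM median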
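System: XiGFP fibroblasts, SV40-immortalized. Medium: DMEM plus 5-aza-dC sensitizer. Doses: single point. Timing: 3 d treatment, 15 min room-temperature fixation. Control set: ellipticine 6 µM.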
dFosB act – activators of delta FosB homodimer, primary screen, biochemical, fluorescence polarization, TAMRA-CDK5 oligo, single point; activation, % at 25 µM; 340,000 tested, 0.99% active; Protein FosB (Mus musculus), P13346; purified delta FosB; percent of positive-control signal above neutral wells;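 active = mean activation above about 17%, with every replicate also reaching it, limit read from the data, passing the limit was not always enough; inconclusive = only one of the two conditions met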
PvdQ acylase – P. aeruginosa PvdQ acylase inhibitors, primary screen, biochemical, fluorescence, plate reader and imaging, single point; AID 488965, 2010; inhibition, % at 10 µM; purified PvdQ acylase; 340,000 tested, 0.063% active; PvdQ acylase [Pseudomonas aeruginosa LESB58]; in the data active = inhibition above about 30%, passing the limit was not always enough; inconclusive = no clear call, values can overlap the other calls;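 note: 0% = vehicle neutral wells and 100% = reference inhibitor wells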
SR-BI HDL uptake – inhibitors of SR-BI mediated HDL lipid uptake, primary screen, ldlA[mSR-BI] cells, fluorescence, single point; Scavenger receptor class B member 1 (Mus musculus), Q61009; ldlA[mSR-BI] CHO cells, DiI-HDL uptake fluorescence, 3 h; inhibition, % at 12.5 µM; 320,000 tested, 0.96% active;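 active = mean replicate inhibition of at least 70% and a set share of replicates each scoring 70 or more; inconclusive = meets just one of the two criteria; inactive = fails both criteria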;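 note: 0% = median of neutral control wells and 100% = median of positive control wells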
Target sequence (Q61009 whole entry, looked up): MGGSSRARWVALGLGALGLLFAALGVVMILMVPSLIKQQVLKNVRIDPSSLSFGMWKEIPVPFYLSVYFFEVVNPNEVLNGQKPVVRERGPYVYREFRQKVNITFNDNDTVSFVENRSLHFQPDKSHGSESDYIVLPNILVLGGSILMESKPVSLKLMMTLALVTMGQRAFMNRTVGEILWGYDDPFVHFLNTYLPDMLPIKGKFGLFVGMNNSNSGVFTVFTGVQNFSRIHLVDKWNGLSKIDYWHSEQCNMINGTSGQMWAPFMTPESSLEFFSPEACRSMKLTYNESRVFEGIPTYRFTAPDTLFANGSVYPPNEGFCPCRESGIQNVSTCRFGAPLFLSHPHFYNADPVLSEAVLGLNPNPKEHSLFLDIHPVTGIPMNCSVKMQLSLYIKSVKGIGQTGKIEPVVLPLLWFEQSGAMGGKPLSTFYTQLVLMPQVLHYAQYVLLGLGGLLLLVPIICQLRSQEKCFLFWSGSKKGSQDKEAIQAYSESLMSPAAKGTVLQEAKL
AID977621 – growth inhibition of wild-type GFP E. coli, dose response, H69 mutant RFP, cherry-pick; shares compounds with Ecoli rRNA inh; E. coli wild-type GFP strain growth, fluorescence, 24 h; activity change, negative = inhibition at 50 µM; 1,900 tested, under 10 active;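 active = Wild-type ribosome reporter drop at least double the humanized mutant ribosome reporter drop, growth loss under a set limit; inconclusive = no clear call, values can overlap the other calls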;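 note: wild-type GFP and H69 mutant RFP strains grown together 50/50 in each well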
AID977628 – E. coli growth inhibition, wild-type GFP versus h24 humanized RFP strain, dose response, h24 mutant RFP vs wild-type GFP, cherry-pick; shares compounds with Ecoli rRNA inh; E. coli WT GFP strain growth, fluorescence, 24 h; activity change, negative = inhibition at 50 µM; 1,900 tested, under 10 active;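 active = compound lowering the normal-ribosome reporter at least twice as much as the humanized-ribosome reporter, growth loss under a set limit; inconclusive = no clear call, values can overlap the other calls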;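 note: wild-type GFP and h24 humanized RFP strains co-cultured 1 to 1 per well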
The depositor's hits bear a star; ? = inconclusive; nt = no result shown; ! = a repeat was not active. Sampled rows, rich in hits. Any-hit rate of the full collection: about 2.6%.

SMILES | Ecoli rRNA inh | SR-BI uptake up | Xi reactivation | dFosB act | PvdQ acylase | SR-BI HDL uptake | AID977621 | AID977628
O=[N+]([O-])c1ccc(/C=N/Nc2cc(Cl)nc(-c3ccccc3)n2)cc1 | nt | -6 | nt | 6 | -7 | 6 | nt | nt
C[C@H]1CN([C@@H](C)CO)C(=O)c2cc(-c3cncnc3)cnc2O[C@H]1CN(C)C(=O)Cc1cccnc1 | 5 | nt | 0 | nt | nt | nt | nt | nt
CC(=O)c1ccc(N2CCN(C(=O)Nc3ccc(F)cc3F)CC2)cc1 | -9 | -7 | 0 | 2 | -4 | 7 | nt | nt
O=C(C[C@H]1C[C@@H]2c3cc(NC(=O)C4CCC4)ccc3O[C@@H]2[C@@H](CO)O1)NCc1ccc(Cl)cc1 | -4 | nt | 0 | nt | nt | nt | nt | nt
O=C(Nc1cc(F)ccc1F)N1CCCCN2[C@@H](CO)[C@H](c3ccc(-c4ccncc4)cc3)[C@@H]2C1 | -19* | nt | 0 | nt | nt | nt | -14 | nt
O=C(O)CCN(Cc1ccccc1)S(=O)(=O)c1ccccc1Cl | -20* | 12 | 0 | -2 | -15 | -12 | -5.7 | nt
O=C(c1ccccc1)N(c1ccccc1)c1nccc2ccccc12 | -28* | -30 | 0 | 1 | -5 | 30 | -5.5 | nt
Cc1cccc(C)c1NC(=O)C(NC=O)c1ccc(N(C)C)cc1 (stereo not given) | nt | 8 | nt | -11 | -14 | -8 | nt | nt
COc1ccc(-c2cc(C(=O)N3CCCC3)no2)cc1OC | -4 | nt | 0 | -7 | -13 | nt | nt | nt
N#Cc1cnn(-c2cc(Cl)ccc2Cl)c1N | nt | nt | 0 | nt | nt | nt | nt | nt
Cc1oc(-c2ccc(Cl)cc2)cc1C(=O)N1CCC1(C)C(=O)O (stereo not given) | -7 | nt | 0 | nt | nt | nt | nt | nt
COc1cccc(NC(=O)Nn2cnnc2)c1 | 7 | nt | 0 | -6 | -4 | 15 | nt | nt
CCCc1c(C(=O)N/N=C/c2ccc(OC)c(OCc3ccccc3)c2)nnn1-c1nonc1N | 4 | -53 | 0 | -4 | -9 | 53 | nt | nt
Cc1cccc(C(=O)OCC(=O)NN2C(=O)NC3(CCCCC3)C2=O)c1 | nt | 16 | 0 | -9 | -8 | -16 | nt | nt
COc1cc2ccccc2cc1C(=O)NCC(c1cccs1)N(C)C (stereo not given) | -24* | -33 | 0 | -7 | -8 | 33 | ? | -3.9
O=C(CCc1ccc(S(=O)(=O)NCc2ccccc2)cc1)NCc1ccco1 | -3 | 2 | 0 | -9 | -3 | -2 | nt | nt
O=C(c1cc(S(=O)(=O)N2CCOCC2)ccc1Cl)N1CCc2ccccc2C1 | -20* | -12 | 0 | -3 | 5 | 12 | -12 | -9.1
C(=C\c1ccc(C2[C@H]3CNC[C@@H]2N3Cc2nccs2)cc1)/c1ccccc1 (stereo not given in full) | -21*! | nt | 0 | nt | nt | nt | nt | ?
Cn1ncc2c(=S)[nH]c(=S)[nH]c21 | 7 | nt | 0 | nt | nt | nt | nt | nt
CS(=O)(=O)c1ccc(Cl)c(NC(=O)COC(=O)c2c(Cl)cccc2Cl)c1 | -26* | -4 | 0 | -13 | -16 | 4 | -5.1 | -7.1
COc1ccc(NC(=O)Nc2cccc3c2O[C@H](CN(C)S(=O)(=O)c2ccc(Cl)cc2)[C@@H](C)CN([C@H](C)CO)C3=O)cc1 | -5 | nt | 0 | nt | nt | nt | nt | ?
CCCCCCC(=O)N1CCCC(c2nc(-c3cccc(OC)c3)no2)C1 (stereo not given) | -31* | 8 | 0 | -8 | 4 | -8 | -5.8 | ?
CCOC(=O)c1cnc2ccccc2c1NCc1ccco1 | -29* | -13 | 0 | -20 | -15 | 13 | nt | -10
COc1ccc(S(=O)(=O)N(C)C[C@@H]2Oc3c(NC(=O)Nc4ccc(C(F)(F)F)cc4)cccc3C(=O)N([C@@H](C)CO)C[C@H]2C)cc1 | 2 | nt | -1 | nt | nt | nt | nt | nt
COc1ccc(-c2noc(-c3cccs3)n2)cc1OC | 12 | nt | ? | -4 | -9 | nt | nt | nt
SMILES | Ecoli rRNA inh | SR-BI uptake up | Xi reactivation | dFosB act | PvdQ acylase | SR-BI HDL uptake | AID977621 | AID977628
CCCC(C)NC(=O)Cc1ccccc1[N+](=O)[O-] (stereo not given) | 8 | 24 | 0 | -5 | -4 | -24 | nt | nt
Cc1ccc(CNC(=O)CN2C(=O)NC(C)(c3ccc(Cl)cc3)C2=O)cc1 (stereo not given) | 8 | -22 | 0 | -12 | -7 | 22 | nt | nt
COc1ccc2c(c1)c(C(C)=O)c(C)n2CCc1ccc(OC)c(OC)c1 | -33* | -11 | 0 | -16 | -14 | 11 | -11 | nt
COc1ccc(-c2ccc3c(c2)[C@@H]2[C@@H](CCN2C(=O)Cc2ccccc2)[C@H](CO)N3C)cc1 | -11 | nt | 0 | nt | nt | nt | nt | nt
COC(=O)c1ccc(CSc2nc(-c3ccccc3)cs2)o1 | -23* | 2 | nt | -6 | -11 | -2 | -13 | nt
O=C(Nc1ccc(Cl)cn1)c1cc2c(s1)-c1ccccc1OC2 | -22* | -38 | 0 | ? | -19 | 38 | -7.2 | ?
CCC(=O)N1[C@H](CO)[C@@H]2c3ccccc3N(C(=O)Nc3ccc(Cl)cc3)C[C@@H]21 | -22* | nt | 0 | nt | nt | nt | -13 | nt
O=C(NCCc1csc(-c2cccnc2)n1)c1ccccc1 | 1 | 3 | 0 | 1 | -8 | -3 | nt | nt
C/C=C/c1ccc(OCC(=O)N(CCOC)c2c(N)n(CCCC)c(=O)[nH]c2=O)c(OC)c1 | 7 | -20 | 0 | 1 | -15 | 20 | nt | nt
COc1cc(OC)c(NS(=O)(=O)c2cccc(C(=O)OCC(=O)NCC3CCCO3)c2)cc1Cl (stereo not given) | -23* | nt | 0 | -6 | -10 | nt | -17 | -12
Cc1ccc(-n2nc3ccc(NC(=O)c4cccc([N+](=O)[O-])c4C)cc3n2)cc1 | nt | -62 | 0 | ? | 5 | 62 | nt | nt
Clc1ccc(C(c2ccccc2Cl)C(Cl)Cl)cc1 (stereo not given) | 6 | -10 | 0 | -1 | 11 | 10 | nt | nt
Cc1ccccc1C(=O)N1CCN(c2ccc(NC(=O)c3ccco3)cc2)CC1 | 1 | -19 | 0 | -13 | -5 | 19 | nt | nt
CCOC(=O)CSc1nc2c(sc(=S)n2-c2ccccc2)c(=O)[nH]1 | -12 | 13 | 0 | -2 | -5 | -13 | nt | nt
